Source: ChEMBL document CHEMBL4513216, “Probing the Open Global Health Chemical Diversity Library for Multistage-Active Starting Points for Next-Generation Antimalarials” (ACS Infect Dis, 2020)

experiment: Toxicity liver stage against HepG2, at 10uM; assay type: cell-based; parameters: test concentration 10 uM, cell line HepG2-A16-CD81EGFP; details: human, HepG2-A16-CD81EGFP cells; read-out: INHIBITION
Method in brief: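 Uninfected HepG2-A16-CD81EGFP cells, 3 × 10^3 per well, 1536-well, plated on prespotted compound at 10 μM final, parasite-free screening media added to match infected plates; puromycin 10 μM positive, DMSO 0.5% negative; run in parallel with 48 h PbLuc assay at 37 °C, 5% CO2; viability by CellTiter-Glo luminescence, normalized to controls.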

| Structure (SMILES) | cytotoxicity at 10 µM [%] |
| --- | --- |
| COc1ccc(Cl)cc1C(=O)NCc1cnn(C)c1C | 6.81 |
| CCC(CC)C(=O)N1CCN(Cc2nc3ccccc3c(=O)[nH]2)CC1 | -17.6 |
| COC(=O)c1ccc(NC(=O)CCNCc2ccco2)cc1 | -3.64 |
| O=C1CO[C@H]2CN(Cc3cccnc3)C[C@H]2N1 | -4 |
| O=S(=O)(Cc1ccccc1)NC[C@H]1Cn2ccnc2CO1 | 6.88 |
| CC1=Nc2c(c(=O)[nH]n2C2CCCCC2)C(c2ccc(C(=O)O)cc2)S1 (centres undefined) | -7.92 |
| Cc1nc(C(=O)N2CCN(S(=O)(=O)N(C)C)CC2)c(-c2ccccc2)s1 | 3.67 |
| CC(C)Oc1ccc(C(=O)N2CCCSCC2CN(C)C)cc1 (centres undefined) | 9.9 |
| O=C(Nc1cccnc1)c1nn(C2CCS(=O)(=O)C2)c2c1CCCC2 (centres undefined) | 7.41 |
| COc1ccc(C2CC(=O)Nc3nc(N4CCOCC4)sc32)c(OC)c1 (centres undefined) | 53.8 |
| Cn1ncc(C(=O)N2CCN(C(=O)c3ccco3)CC2)c1Cl | 2.88 |
| Cc1cncc(C2CCN(Cc3cnc(C)nc3)CC2)n1 | 5.38 |
| Cn1ccc(C(=O)N2CCCC2c2[nH]ncc2C(N)=O)n1 (centres undefined) | 15.3 |
| NC(=O)CN1CCCCC1c1nc(N)ncc1-c1cccc(F)c1 (centres undefined) | -13.5 |
| Cc1cc(N(C)C)nc(C2(C)CCCN2C(=O)c2ccn(C)n2)n1 (centres undefined) | -1.06 |
| CC(=O)Nc1nc(C2CCN(C(=O)C3CCC3)CC2)cs1 | -2.36 |
| COCC(=O)N1CCCC(c2cccc(-n3ccnc3)n2)C1 (centres undefined) | -9.69 |
| O=C(N1CCCCC1)N1CCCC1c1nnc2n1CCNC2 (centres undefined) | 13.6 |
| Cc1cc(C2CCCN2Cc2nc(-c3ccco3)no2)on1 (centres undefined) | 7.53 |
| CC1COc2ccccc2N1C(=O)c1cscn1 (centres undefined) | 11.5 |
| COc1ccc(CNC(C)c2cnn(C)c2)cc1OC1CCCC1 (centres undefined) | -0.734 |
| Cc1nc(CN2CCCN(CC(=O)N(C)CCC#N)CC2)no1 | 6.28 |

| Structure (SMILES) | cytotoxicity at 10 µM [%] |
| --- | --- |
| COc1c(C(=O)NC(C)CC(=O)c2cccs2)c(C)nn1C (centres undefined) | -10.1 |
| COCc1cccc(NCc2cccnc2)c1 | 4.16 |
| CCc1nc(CN(C)C2CCN(Cc3ccc(Cl)s3)C2)no1 (centres undefined) | 9.41 |
| O=C(c1cn(-c2ccccc2C(F)(F)F)nn1)N1CCSCC1 | -0.111 |
| CSCCc1ccc(NC(=O)NC(C)Cn2cncn2)cc1 (centres undefined) | 2.56 |
| CC(C)CCN1CCN(C(=O)c2cccnc2-n2cncn2)CC1 | 6.37 |
| CCN(CC)Cc1ccc(C(=O)NC2CCc3cc(Br)ccc32)o1 (centres undefined) | -3.3 |
| O=C(NCC1CCN(c2ccncc2)CC1)C(O)c1ccccc1 (centres undefined) | 8.15 |
| Cc1cccc(N2CCC(NCc3cnc(C4CCC4)s3)CC2)n1 | 6.08 |
| CC(C)=CCN1CCN(C(C)c2cccnc2)CC1 (centres undefined) | -2.65 |
| Cc1cc(S(=O)(=O)NCC(C)(O)CN(C)C)c(F)cc1F (centres undefined) | 10 |
| CCC(C)(COc1ncccc1Cl)NCC(=O)Nc1ccc(Br)cn1 (centres undefined) | -2.89 |
| Cc1cnn(C2CN(CC(O)Cn3cccn3)C2)c1 (centres undefined) | 9.12 |
| Cc1ccc(C)n1-c1c(C(=O)NCC(c2ccsc2)N(C)C)cnn1C (centres undefined) | 17.1 |
| COc1ccc(C(C)NCc2cnnn2C)cc1F (centres undefined) | -9.72 |
| COCCN1CC[C@@H]2OC[C@H](C(=O)N(C)Cc3ccccn3)C[C@@H]2C1 | -98.5 |
| CCN1Cc2ccccc2CC2(CCN(C(=O)N(C)C)CC2)C1=O | 8.3 |
| O=C1CO[C@@H]2CNC[C@H]2N1CC1CC1 | -95.7 |
| Cc1ncsc1CN1C[C@@H]2CN(S(C)(=O)=O)CCO[C@@H]2C1 | -105 |
| Cn1cc(CN2C[C@@H]3CCC[C@@H](OCc4cccnc4)[C@@H]3C2)cn1 | -107 |
| CS(=O)(=O)N1C[C@@H](NC(=O)c2ccno2)[C@@H]2OCCC[C@@H]21 | -108 |
| Cc1occc1C(=O)N1CCC2(CCC2NC(=O)c2ccn(C)c2)CC1 (centres undefined) | -1.75 |

| Structure (SMILES) | cytotoxicity at 10 µM [%] |
| --- | --- |
| Cc1ccc(CN2CC[C@H]3OCC[C@@H](c4nc(C)no4)[C@H]3C2)cc1 | -6.95 |
| Cc1[nH]c2ccccc2c1-c1ccnc(N[C@@H](CO)C(C)C)n1 | -4.19 |
| COc1ccc(CN(CC2CCCO2)C(=O)CN2CCOC2=O)cc1 (centres undefined) | -1.39 |
| CCc1nc(NC(=O)NCCc2scnc2C)nn1C | 0.102 |
| C[C@@H]1CC[C@@H](C)N1C(=O)c1cc(COc2ccccc2)[nH]n1 | 4.82 |
| CCc1nc(C)c(CC(=O)N2CCC3(CC2)OCCCC3O)c(=O)[nH]1 (centres undefined) | 9.16 |
| CC(C)N1CCC(CC(=O)NC(C(=O)O)c2cccc(F)c2)CC1 (centres undefined) | -0.114 |
| O=C(NCc1nnc2n1CCCC2)c1cn(-c2ccccc2)nn1 | -2.12 |
| CCc1[nH]c2ccc(CNC(=O)c3cnc(N)nc3C)cc2c1C | -3.56 |
| c1ccc(CCN2CCN(C3CCOC4(CCOCC4)C3)CC2)cc1 (centres undefined) | -3.79 |
| CC(C)=CCN1C[C@@H]2CN(C(=O)c3ccc(CO)cc3)C[C@]2(C(=O)O)C1 | 2.21 |
| Cc1cc(C)c2c(NCC3(O)CCCCC3)ncnc2n1 | -7.13 |
| CCN(CCN1CCOCC1)C(=O)c1cccnc1 | 7.42 |
| Cc1ccc(CSc2nc(N)cc(NCCC(=O)N3CCCC3)n2)cc1 | 1.87 |
| CN(Cc1ccsc1)Cc1nc(-c2ccncc2)no1 | 1.93 |
| Cc1cc(NCCNc2cccnc2)nc(N)n1 | -5.86 |
| COc1ccc(CN2CCN(C(=O)N(C)C)[C@@H]3CS(=O)(=O)C[C@@H]32)cc1F | 1.24 |
| CN(C)CC1(O)CCN(C(=O)c2ccc(-n3cccn3)cc2Cl)C1 (centres undefined) | -0.662 |
| CC(C)(N)C(=O)N1CCCC(C(=O)c2ccc(C(C)(C)C)cc2)C1 (centres undefined) | -1.1 |
| CCc1ccc(C(=O)N2CCC(O)(CN3CCOCC3)C(C)(C)C2)[nH]1 (centres undefined) | 0.542 |
| COCCOC(=O)N1CCn2nc(CN(C)Cc3nccs3)cc2C1 | 1.32 |
| CC(NS(C)(=O)=O)C(=O)N(C)Cc1cnn(-c2ccc(F)cc2)c1 (centres undefined) | -7.94 |

| Structure (SMILES) | cytotoxicity at 10 µM [%] |
| --- | --- |
| Cc1cc(-c2nn(C)c(Cl)c2CN2CC[C@H](CO)[C@@H](O)C2)no1 | 2.45 |
| CCOCCN1CCC=C(C2c3nc[nH]c3CCN2C(C)=O)C1 (centres undefined) | -3.67 |
| CSCC[C@@H](CO)Nc1ccc(-c2nc(-c3ccccc3C)no2)cn1 | 3.77 |
| Cc1ccn2cc(C(=O)N3CCCC(Cn4cc(CO)nn4)C3)nc2c1 (centres undefined) | 2.41 |
| COc1ccc(-c2nc3c([nH]2)CCNC3C(=O)O)c2ccc(C)nc12 (centres undefined) | 0.562 |
| c1ccc(C2CCCN2C2CSCCSC2)nc1 (centres undefined) | -3.77 |
| CC(C)CCn1c(=O)n(CCn2cccc2)c2cc(C(=O)O)cnc21 | -2.95 |
| CCC(Nc1cccc(OC)c1)C(=O)NCc1nc(C)cc(=O)[nH]1 (centres undefined) | 4.91 |
| CC(C)CN1CCCn2nc(CNC(=O)OCc3ccccc3)cc2C1 | 1.04 |
| CNC(=O)C1CC(=O)N(c2cccc(F)c2)C1 (centres undefined) | 4.61 |
| Cc1ccc(CN2CCN(Cc3ccncc3)[C@@H]3CS(=O)(=O)C[C@@H]32)cc1 | 6.86 |
| O=C(O)CC[C@@H]1CN(c2ccncc2)CC[C@@H]1N1CCOCC1 | 0.0482 |
| Cc1[nH]c2c(C)ccc(C)c2c1CC(=O)NCCCNc1cccnc1 | 0.0773 |
| CC(Cn1cccn1)n1cnc2cccc(Cl)c2c1=O (centres undefined) | -5.41 |
| CCN(CC)S(=O)(=O)N1CCCC(c2ccc(C(=O)O)cc2)C1 (centres undefined) | -7.27 |
| CN(C)S(=O)(=O)N1CCC2(CCCN(Cc3ccc(F)cc3)C2=O)C1 (centres undefined) | -9.67 |
| CC(CN1CCCC1)C(=O)N1CCC(c2nccn2CC2CC2)CC1 (centres undefined) | -26.3 |
| CN(C)CC1(O)CCN(S(=O)(=O)c2ccc(F)cc2)C1 (centres undefined) | -3.09 |
| Cc1csc2c(=O)n3c(nc12)CCN(C(=O)c1cccnc1)CC3 | -2.09 |
| O=C(NC(Cc1ccsc1)c1nccs1)C1CCOCC1 (centres undefined) | 1.9 |
| Cc1cc(CN2CCN(C(=O)NC(C)Cn3ccnc3)CC2)on1 (centres undefined) | -7.42 |
| Fc1cccc(CN2CCN(Cc3cscn3)CC2)c1 | -0.612 |

| Structure (SMILES) | cytotoxicity at 10 µM [%] |
| --- | --- |
| CN1CCN(c2cc(N3CCCC3CO)ncn2)Cc2ccccc21 (centres undefined) | -5.22 |
| CC(NC(=O)NCc1ccoc1)c1ccc2c(c1)CCC(=O)N2 (centres undefined) | -1.12 |
| OCCn1cc(CN2CCN(CCOc3ccccc3F)CC2)cn1 | -5.72 |
| CCc1nc(C2CCCN(C(=O)c3cccc4c3ccn4C)C2)no1 (centres undefined) | -14.4 |
| Cn1cnc2c1CCN(Cc1ccc(C(=O)N3CCCC3)cc1)C2 | -8.62 |
| COc1ccsc1C(=O)N1CCCC(n2nc(C)nc2C)C1 (centres undefined) | -3.69 |
| Cc1cccc(C2(CNC(=O)CCN3C(=O)CCC3=O)CCCC2)c1 | -7.59 |
| Cc1cc(C2CCCN(CCCNS(C)(=O)=O)C2)n[nH]1 (centres undefined) | -5.2 |
| c1ccc(Cn2cncn2)c(CNCC2CNc3ccnn3C2)c1 (centres undefined) | -3.61 |
| Cc1sc2c(C3CCCNC3)nc(Nc3cccc(F)c3)n2c1C (centres undefined) | 1.24 |
| CCN1C[C@H]2C3(CCN(C(C)=O)CC3)CC[C@@]2(C(=O)N(C)C)C1 | -104 |
| Brc1ccc(CNCc2nnc3n2CCC3)s1 | -4.2 |
| CNC(=O)COC1COC2(CCN(c3cnccn3)CC2)C1 (centres undefined) | -8.44 |
| CN(C)CCN1CCCC12CCCN(Cc1ccco1)C2 (centres undefined) | 10.3 |
| O=S(=O)(NC1CCC12CCN(CC1CCOCC1)CC2)c1ccccc1 (centres undefined) | -1.34 |
| Cc1oncc1C(=O)NCc1cc(=O)n2c(n1)CN(CC1CC1)CCC2 | -4.5 |
| CN1CCN(Cc2cn3c(n2)CNCC3)CC1 | 7.85 |
| Cc1ccc(N2CCC3(CCN(C(=O)c4ccsc4)C3)CC2)nn1 | -0.0395 |
| O=C(C1CC1)N1CCOC2(CCNCC2)C1 | -112 |
| Cc1ccc(C(=O)N2CCC3(CCCN(c4ncc(F)cn4)C3)C2)cn1 (centres undefined) | -106 |
| CCN1CCN(c2nc3cn(-c4cnn(CC)c4)c(=O)c-3c[nH]2)CC1 | 4.01 |
